Laboratory results reported in ChEMBL document CHEMBL4308878, “Discovery of covalent enzyme inhibitors using virtual docking of covalent fragments” (Bioorg Med Chem Lett, 2019).
Activity calls are given as the source filed them. No cut-off for these calls is given here.

Assays:
[1] = molecular target: T1, Cathepsin B (Homo sapiens, UniProt P07858); assay: Inhibition of cathepsin B (unknown origin) using Z-Arg-Arg-AMC as substrate after 5 mins by fluorimetric method
[2] = molecular target: T1, Cathepsin B; assay: Inhibition of cathepsin B (unknown origin) assessed as ratio of Kinact to Ki using Z-Arg-Arg-AMC as substrate after 5 mins by fluorimetric method
[3] = molecular target: T2, Procathepsin L (Homo sapiens, UniProt P07711); assay: Inhibition of cathepsin L (unknown origin) using Z-Phe-Arg-AMC as substrate after 5 mins by fluorimetric method
[4] = molecular target: T2, Procathepsin L; assay: Inhibition of cathepsin L (unknown origin) assessed as ratio of Kinact to Ki using Z-Phe-Arg-AMC as substrate after 5 mins by fluorimetric method
Target sequence in this assay (P07711 114-333 limits assumed): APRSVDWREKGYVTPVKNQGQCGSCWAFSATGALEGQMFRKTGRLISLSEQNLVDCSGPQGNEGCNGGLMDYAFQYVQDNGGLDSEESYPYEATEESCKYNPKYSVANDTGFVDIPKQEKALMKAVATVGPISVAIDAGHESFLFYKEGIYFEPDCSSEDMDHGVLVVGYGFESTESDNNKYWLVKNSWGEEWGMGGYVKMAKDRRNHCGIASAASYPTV

[5] = molecular target: T2, Procathepsin L; assay: Inhibition of human liver cathepsin L assessed as ratio of Kinact to Ki using Z-FR-AMC as substrate measured at 1 min interval for 20 mins followed by every 15 mins for 2 hrs by fluorescence assay
Target sequence in this assay (P07711 114-333 limits assumed): as above

[6] = molecular target: T2, Procathepsin L; assay: Competitive inhibition of human liver cathepsin L using Z-FR-AMC as substrate measured at 1 min interval for 20 mins followed by every 15 mins for 2 hrs by fluorescence assay
[7] = molecular target: T1, Cathepsin B; assay: Inhibition of human liver cathepsin B using Z-Arg-Arg-AMC as substrate measured at 1 min interval for 20 mins followed by every 15 mins for 2 hrs by fluorescence assay
[8] = molecular target: T1, Cathepsin B; assay: Inhibition of human liver cathepsin B using Z-Arg-Arg-AMC as substrate preincubated for 60 mins followed by substrate addition and measured at 1 min interval for 20 mins consecutively at every 15 mins for 2 hrs by fluorescence assay
[9] = molecular target: T3, Calpain-1 catalytic subunit (Homo sapiens) (UniProt P07384); assay: Inhibition of human calpain1 using Suc-Leu-Tyr-AMC as substrate measured at 1 min interval for 20 mins followed by every 15 mins for 2 hrs by fluorescence assay
T3 sequence (whole entry): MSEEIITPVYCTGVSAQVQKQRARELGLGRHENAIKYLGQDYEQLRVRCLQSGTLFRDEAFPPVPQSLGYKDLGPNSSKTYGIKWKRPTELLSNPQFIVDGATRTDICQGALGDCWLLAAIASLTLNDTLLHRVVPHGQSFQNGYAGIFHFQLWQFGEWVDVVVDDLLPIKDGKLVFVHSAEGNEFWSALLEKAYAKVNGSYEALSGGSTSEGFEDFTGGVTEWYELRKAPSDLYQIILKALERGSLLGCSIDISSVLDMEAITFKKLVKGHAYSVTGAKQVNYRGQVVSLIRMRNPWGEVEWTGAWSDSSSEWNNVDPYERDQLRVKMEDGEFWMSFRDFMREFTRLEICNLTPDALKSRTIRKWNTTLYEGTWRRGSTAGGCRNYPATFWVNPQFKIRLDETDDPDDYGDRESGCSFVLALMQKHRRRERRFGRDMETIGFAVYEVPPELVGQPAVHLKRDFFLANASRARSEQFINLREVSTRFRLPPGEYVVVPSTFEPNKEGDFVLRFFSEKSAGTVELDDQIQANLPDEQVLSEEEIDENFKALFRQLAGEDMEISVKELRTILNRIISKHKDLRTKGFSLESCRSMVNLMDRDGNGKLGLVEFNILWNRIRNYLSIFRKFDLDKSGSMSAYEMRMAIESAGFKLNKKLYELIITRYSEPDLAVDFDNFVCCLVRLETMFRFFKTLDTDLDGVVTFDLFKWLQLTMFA

[10] = molecular target: T3, Calpain-1 catalytic subunit (Homo sapiens); assay: Inhibition of human calpain1 using Suc-Leu-Tyr-AMC as substrate preincubated for 60 mins followed by substrate addition and measured at 1 min interval for 20 mins consecutively at every 15 mins for 2 hrs by fluorescence assay
[11] = molecular target: T4, Ubiquitin carboxyl-terminal hydrolase 8 (Homo sapiens) (UniProt P40818); assay: Inhibition of recombinant USP8 catalytic domain (unknown origin) using Ubiquitin-Lys-TAMRA as substrate measured at 6 mins interval for 4 hrs by fluorescence assay
T4 sequence (whole entry): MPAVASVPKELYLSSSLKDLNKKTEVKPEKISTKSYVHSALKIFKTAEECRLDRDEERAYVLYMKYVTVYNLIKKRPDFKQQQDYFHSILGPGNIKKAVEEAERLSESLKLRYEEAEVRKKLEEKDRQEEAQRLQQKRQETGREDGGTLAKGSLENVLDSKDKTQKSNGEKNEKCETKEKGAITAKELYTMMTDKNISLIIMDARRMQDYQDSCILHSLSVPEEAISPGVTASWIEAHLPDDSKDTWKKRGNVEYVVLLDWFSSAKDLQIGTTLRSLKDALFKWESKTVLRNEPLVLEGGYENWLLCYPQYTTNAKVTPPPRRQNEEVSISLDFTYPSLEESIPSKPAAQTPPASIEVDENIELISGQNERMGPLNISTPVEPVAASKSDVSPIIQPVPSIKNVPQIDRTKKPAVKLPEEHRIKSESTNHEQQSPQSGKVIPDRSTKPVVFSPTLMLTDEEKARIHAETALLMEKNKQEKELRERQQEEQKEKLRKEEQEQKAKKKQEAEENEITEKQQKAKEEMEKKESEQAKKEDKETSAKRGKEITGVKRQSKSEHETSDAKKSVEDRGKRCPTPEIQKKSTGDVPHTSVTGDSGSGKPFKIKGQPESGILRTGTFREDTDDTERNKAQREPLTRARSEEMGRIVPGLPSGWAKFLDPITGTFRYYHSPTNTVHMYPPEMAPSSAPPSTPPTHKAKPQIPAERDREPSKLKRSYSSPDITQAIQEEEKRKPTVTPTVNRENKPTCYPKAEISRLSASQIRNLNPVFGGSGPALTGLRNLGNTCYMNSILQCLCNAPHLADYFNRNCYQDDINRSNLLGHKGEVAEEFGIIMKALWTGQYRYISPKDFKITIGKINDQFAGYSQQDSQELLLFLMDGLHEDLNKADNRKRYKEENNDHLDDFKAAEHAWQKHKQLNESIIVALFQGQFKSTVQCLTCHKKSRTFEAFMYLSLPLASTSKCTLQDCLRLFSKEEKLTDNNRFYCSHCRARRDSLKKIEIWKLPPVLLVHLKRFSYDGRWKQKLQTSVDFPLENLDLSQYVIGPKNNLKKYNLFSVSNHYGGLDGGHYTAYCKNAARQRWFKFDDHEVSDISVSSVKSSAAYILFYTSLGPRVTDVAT

[12] = molecular target: T4, Ubiquitin carboxyl-terminal hydrolase 8 (Homo sapiens); assay: Inhibition of recombinant USP8 catalytic domain (unknown origin) using Ubiquitin-Lys-TAMRA as substrate preincubated for 60 mins followed by substrate addition and measured at 6 mins interval for 4 hrs by fluorescence assay
[13] = molecular target: T2, Procathepsin L; assay: Irreversible inhibition of human liver cathepsin L at 50 uM using Z-FR-AMC as substrate preincubated for 3 hrs followed by compound washout measured by gel filtration assay
Procedure, shortened: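 Cathepsin L (10 nM) was preincubated with inhibitor (50 μM), then passed through a gel-filtration spin column to remove free compound. Flow-through aliquots were assayed for recovery of enzyme activity at several time points.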
Target sequence in this assay (P07711 114-333 limits assumed): as the sequence (P07711 114-333 limits assumed) above

[14] = molecular target: T2, Procathepsin L; assay: Inhibition of human liver cathepsin L using Z-FR-AMC as substrate measured at 1 min interval for 20 mins followed by every 15 mins for 2 hrs by fluorescence assay

| Ki [1] [µM] | Kinact [1] [s⁻¹] | Ratio [2] [M⁻¹ s⁻¹] | Ki [3] [µM] | Kinact [3] [s⁻¹] | Ratio [4] [M⁻¹ s⁻¹] | Structure (SMILES) | further results |
| --- | --- | --- | --- | --- | --- | --- | --- |
| 0.34 | 0.36 | 1.06e+06 | 0.72 | 0.28 | 389000 | O=C(N[C@H](/C=C/S(=O)(=O)c1ccccc1)CCc1ccccc1)[C@H](Cc1cc(I)c(O)c(I)c1)NC(=O)N1CCOCC1 | – |
| – | – | – | – | – | – | CS(=O)(=O)/C=C/CNC(=O)COc1ccc(Br)cc1Br | Ratio [5]: 5 M⁻¹ s⁻¹; Ki [6]: 59 µM; Kinact [6]: 0.0003 s⁻¹; inhibition [7]: inactive; inhibition [8]: inactive; inhibition [9]: inactive; inhibition [10]: inactive; inhibition [11]: inactive; inhibition [12]: inactive; inhibition [13]: Active |
| 11 | 0.17 | 15500 | 1 | 0.24 | 240000 | O=C(N[C@H](/C=C/S(=O)(=O)c1ccccc1)CCc1ccccc1)[C@H](Cc1ccccc1)NC(=O)N1CCOCC1 | – |
| – | – | – | – | – | – | C[C@@H](Oc1ccc(Br)cc1Br)C(=O)NC/C=C/S(C)(=O)=O | Ki [14]: 146 µM; Kinact [14]: 0.0006 s⁻¹ |
